The source of these data is ChEMBL document CHEMBL4004837, “Synthesis and Characterization of Urofuranoic Acids: In Vivo Metabolism of 2-(2-Carboxyethyl)-4-methyl-5-propylfuran-3-carboxylic Acid (CMPF) and Effects on in Vitro Insulin Secretion” (J Med Chem, 2017).

Structures are written as SMILES.

One data set has as its system HEK293. The data set is described as follows: Cytotoxicity against HEK293 cells assessed as fold change in capase3/7 activity by Caspase-Glo 3/7 assay relative to DMSO. The following applies: human. The data set is classed as cell-based.
For the next data set, the system named is Hepatocyte. The data set is described as follows: Cytotoxicity against mouse primary hepatocytes assessed as fold change in capase3/7 activity by Caspase-Glo 3/7 assay relative to DMSO. Format: cell-based.
A short description of data set [1]: Suppression of KCl-stimulated insulin secretion in mouse pancreatic islet at 200 uM incubated for 24 hrs followed by KCl stimulation for 20 mins by HTRF assay. Format: ADME, cell-based. The method, boiled down: (§1)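 Mouse islets treated with compounds at 200 µM. Insulin secretion was then measured under low- and high-glucose GSIS conditions and under KCl stimulation, and intracellular insulin content was measured. Mean of n = 4-5 experiments with SEM.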
(In general: TR-FRET usually uses a lanthanide donor and a delayed reading to cut background.)

Data set [2] in a line: Suppression of high glucose stimulated insulin secretion in mouse pancreatic islets at 200 uM treated for 24 hrs followed by glucose stimulation for 20 mins by HTRF assay relative to control. The data set is classed as ADME, cell-based. The note with it: pancreatic islet. Put shortly:
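Mouse islet screening assay in high-glucose (20 mM) medium with compounds at 200 µM. Insulin secretion is expressed as fold change relative to vehicle. Mean of n = 4 experiments with SEM; significance by Student's t-test, p ≤ 0.05.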

Data set [3] can be described thus: Suppression of glucose-stimulated insulin secretion in mouse pancreatic islet at 200 uM incubated for 24 hrs followed by glucose stimulation for 20 mins by HTRF assay. The data set is classed as ADME, cell-based. The method, boiled down:
as §1

A short description of data set [4]: Effect on insulin content in KCl-stimulated mouse pancreatic islet at 200 uM incubated for 24 hrs followed by KCl stimulation for 20 mins by HTRF assay. Format: ADME, cell-based. Put shortly: as §1
Data set [5] can be described thus: Effect on insulin content in glucose-stimulated mouse pancreatic islet at 200 uM incubated for 24 hrs followed by glucose stimulation for 20 mins by HTRF assay. The data set is classed as ADME, cell-based. Put shortly: as §1
A short description of data set [6]: Suppression of glucose stimulated insulin secretion in mouse pancreatic islet at 200 uM incubated for 24 hrs followed by glucose stimulation for 20 mins by HTRF assay relative to control.
The nature of data set [7]: Drug metabolism in human microsomes at 4 uM after 30 mins by single quad LC/MS analysis. The data set is classed as ADME, Microsome. The following applies: read-out: Drug metabolism.
Data set [8] can be described thus: Drug metabolism in mouse microsomes at 4 uM after 30 mins by single quad LC/MS analysis. Format: ADME, Microsome. The following applies: read-out: Drug metabolism.
The target in another data set is CYP3A4 (Homo sapiens, UniProt P08684). The data set is described as follows: Inhibition of human microsomal CYP3A4 at 10 uM after 3 mins by single quad LC/MS analysis. Format: ADME. The following applies: microsomes.
CYP3A4, sequence (P08684 whole entry): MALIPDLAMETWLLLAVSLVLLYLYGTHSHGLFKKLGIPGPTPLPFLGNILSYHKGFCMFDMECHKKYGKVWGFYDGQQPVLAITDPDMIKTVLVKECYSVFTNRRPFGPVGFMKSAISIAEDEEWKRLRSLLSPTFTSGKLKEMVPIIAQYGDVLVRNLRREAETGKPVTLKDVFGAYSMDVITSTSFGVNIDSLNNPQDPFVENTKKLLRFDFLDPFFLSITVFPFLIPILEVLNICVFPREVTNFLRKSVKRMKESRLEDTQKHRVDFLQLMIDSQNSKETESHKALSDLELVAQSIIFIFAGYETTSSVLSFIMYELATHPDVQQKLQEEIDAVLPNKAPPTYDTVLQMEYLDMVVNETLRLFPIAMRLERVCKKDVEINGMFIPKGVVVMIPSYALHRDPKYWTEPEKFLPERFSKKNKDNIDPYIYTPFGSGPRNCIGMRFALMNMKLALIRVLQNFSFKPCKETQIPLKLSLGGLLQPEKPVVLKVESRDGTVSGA
In a further data set the target is CYP2D6 (Homo sapiens, UniProt P10635). The data set is described as follows: Inhibition of human microsomal CYP2D6 at 10 uM after 3 mins by single quad LC/MS analysis. The data set is classed as ADME. The note with it: microsomes.
CYP2D6, sequence (P10635 whole entry): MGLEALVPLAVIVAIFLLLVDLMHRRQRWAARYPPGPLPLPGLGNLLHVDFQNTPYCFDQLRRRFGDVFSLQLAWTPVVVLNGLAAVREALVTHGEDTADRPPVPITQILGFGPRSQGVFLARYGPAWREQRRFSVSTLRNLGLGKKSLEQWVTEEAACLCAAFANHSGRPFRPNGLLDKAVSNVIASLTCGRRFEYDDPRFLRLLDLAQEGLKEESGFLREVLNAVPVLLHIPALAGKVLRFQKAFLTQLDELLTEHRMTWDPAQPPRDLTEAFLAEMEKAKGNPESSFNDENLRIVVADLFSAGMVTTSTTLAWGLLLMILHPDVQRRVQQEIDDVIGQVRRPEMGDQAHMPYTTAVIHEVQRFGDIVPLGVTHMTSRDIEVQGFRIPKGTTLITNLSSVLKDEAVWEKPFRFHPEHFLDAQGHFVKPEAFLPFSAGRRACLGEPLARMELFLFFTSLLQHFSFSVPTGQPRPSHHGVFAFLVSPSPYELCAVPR
The target in a further data set is CYP2C9 (Homo sapiens, UniProt P11712). The data set is described as follows: Inhibition of human microsomal CYP2C9 at 10 uM after 10 mins by single quad LC/MS analysis. The data set is classed as ADME. The following applies: microsomes.
CYP2C9, sequence (P11712 whole entry): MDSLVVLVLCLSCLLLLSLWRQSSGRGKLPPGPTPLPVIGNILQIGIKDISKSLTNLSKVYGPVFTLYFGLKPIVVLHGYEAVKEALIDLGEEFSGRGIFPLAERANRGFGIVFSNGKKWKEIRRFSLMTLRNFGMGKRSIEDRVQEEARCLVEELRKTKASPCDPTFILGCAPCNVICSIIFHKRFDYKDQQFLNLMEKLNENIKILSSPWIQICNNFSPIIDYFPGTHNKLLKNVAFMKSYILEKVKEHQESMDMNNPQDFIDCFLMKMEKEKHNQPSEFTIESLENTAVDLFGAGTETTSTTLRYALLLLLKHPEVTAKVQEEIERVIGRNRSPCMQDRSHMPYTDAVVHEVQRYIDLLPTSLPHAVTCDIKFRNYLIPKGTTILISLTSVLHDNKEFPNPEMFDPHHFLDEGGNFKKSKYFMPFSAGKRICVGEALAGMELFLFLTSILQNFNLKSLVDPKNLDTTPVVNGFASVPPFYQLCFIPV
A short description of data set [9]: Passive permeability in MDCK cells. The data set is classed as ADME, cell-based, Canis lupus familiaris. The note with it: dog.

For `CCCC1(O)OC(O)(CCC(=O)O)C(C(=O)O)=C1C` (centres undefined), the fold change (FC) in the data set with HEK293 is 1 to 1.1; with Hepatocyte, 0.9. The Activity result in data set [1], in data set [2], in data set [3], in data set [4], in data set [5] and in data set [6] was “Non-Toxic” in each case.

As to `COC(=O)CCc1oc2c(c1C(=O)OC)CCCC2`, the fold change (FC) is 1 to 1.1 with HEK293 and 0.4 in the data set on Hepatocyte. The figures for the metabolised at 0.5 h, 4 µM in data set [7] and in data set [8] were 16% and 76%, respectively. Further, the inhibition at 0.05 h, 10 µM on CYP3A4 amounted to 48%; on CYP2D6, 20%. Moreover, the inhibition at 10 min, 10 µM against CYP2C9 came out at 2%. Moreover, the Activity result in [2] and in data set [6] was “Toxic” throughout.

Turning to `CCCc1oc(CCC(C)=O)c(C(C)=O)c1C`, the “fold change (FC)” value with HEK293 was 0.9; in the data set with Hepatocyte, 0.3. For the same molecule, the inhibition at 0.05 h, 10 µM turned out to be 21% at CYP3A4 and 0% against CYP2D6. In addition, on CYP2C9, the inhibition at 10 min, 10 µM was determined as 0%.

For the molecule `CCCc1oc(CCC)c(C(=O)O)c1C`, the fold change (FC) in the data set on HEK293 is 1 to 2; in the data set on Hepatocyte, 1.4. In addition, the metabolised at 0.5 h, 4 µM in data set [7] came to 21%; in data set [8] it was 51%. Further, the results for the inhibition at 0.05 h, 10 µM against CYP3A4 and at CYP2D6 were 13% and 5%, respectively. At CYP2C9, this molecule had an inhibition at 10 min, 10 µM of 18%.

Turning to `CCc1oc(CCC(=O)OC)c(C(=O)OC)c1CC`, the fold change (FC) in the data set on HEK293 and in the data set with Hepatocyte was 0.9 to 1 in each case. Moreover, the Activity result in data set [1], in [2], in data set [3], in data set [4] and in data set [5] was “Toxic” in each case.

Turning to `COC(=O)CCc1oc(C)c(C)c1C(=O)OC`, the figures for the fold change (FC) with HEK293 and with Hepatocyte were 1 to 1.1 and 0.8, respectively. Moreover, the metabolised at 0.5 h, 4 µM is 0% in [7] and 16% in data set [8]. Moreover, the inhibition at 0.05 h, 10 µM against CYP3A4 is 22%; against CYP2D6, 12%. The inhibition at 10 min, 10 µM against CYP2C9 turned out to be 3%.

Take `Cc1c(CCOCc2ccccc2)oc(CCC(=O)O)c1C(=O)O`: the “fold change (FC)” value worked out at 1.1 in the data set on HEK293 and 1.4 with Hepatocyte.

For `CCCc1oc(CCCO)c(C(=O)O)c1C`, the “fold change (FC)” value with HEK293 is reported as 1; with Hepatocyte, 0.6. Besides, the metabolised at 0.5 h, 4 µM in data set [7] amounted to 10%; in [8], 9%. The inhibition at 0.05 h, 10 µM on CYP3A4 and on CYP2D6 was 2% each time. The inhibition at 10 min, 10 µM against CYP2C9 is 3%. Moreover, the Activity result in data set [2] and in data set [6] was “Non-Toxic” in each case.

`CCCc1oc(CCCO)c(C(=O)OC)c1C`: the fold change (FC) was 1 to 1.1 with HEK293 and 0.6 in the data set with Hepatocyte. Also, the metabolised at 0.5 h, 4 µM in [7] and in data set [8] was 100% throughout. Also, the inhibition at 0.05 h, 10 µM against CYP3A4 and against CYP2D6 was 0% throughout. The molecule also registered an inhibition at 10 min, 10 µM against CYP2C9 of 0%.

On to `CCC(=O)c1oc(CCC(=O)OC)c(C(=O)OC)c1C`, for which the fold change (FC) in the data set on HEK293 is 1 to 1.1; with Hepatocyte, 1.5.

On to `CCCc1oc(CCC(=O)O)c(C(=O)O)c1CCC`, for which the “fold change (FC)” value with HEK293 was 1; with Hepatocyte it was 1.6 to 1.8. The results for the metabolised at 0.5 h, 4 µM in [7] and in data set [8] were 3% and 7%, respectively. The inhibition at 0.05 h, 10 µM against CYP3A4 and against CYP2D6 was 0% in each case. At CYP2C9, this molecule gave an inhibition at 10 min, 10 µM of 0%. The Activity entry in data set [2] is “Toxic”.

On to `CCCC1(O)OC(O)(CCC(=O)OC)C(C(=O)OC)=C1C` (centres undefined), for which the figures for the fold change (FC) in the data set with HEK293 and in the data set on Hepatocyte were 0.9 to 1 and 0.3, respectively. The Activity result in data set [2] and in [6] was “Non-Toxic” in each case.

Regarding `CCCCCc1oc(CCC(=O)O)c(C(=O)O)c1C`, the “fold change (FC)” value is 1 with HEK293 and 1.2 to 1.5 in the data set with Hepatocyte. For the same molecule, the metabolised at 0.5 h, 4 µM was 5% in [7] and 7% in data set [8]. Besides, the inhibition at 0.05 h, 10 µM at CYP3A4 and at CYP2D6 was 3% each time. Besides, the inhibition at 10 min, 10 µM on CYP2C9 is 9%. Moreover, the Activity entry in [2] and in data set [6] was “Toxic” in each case.

As for `CCCc1oc(CCC(=O)O)cc1C`, the fold change (FC) in the data set with HEK293 is 0.9 to 1; in the data set with Hepatocyte, 0.7. The figures for the metabolised at 0.5 h, 4 µM in data set [7] and in [8] were 0% and 20%, respectively. Also, the inhibition at 0.05 h, 10 µM was found to be 3% at CYP3A4 and 0% at CYP2D6. This molecule came in with an inhibition at 10 min, 10 µM at CYP2C9 of 9%.

On to `CCCc1oc(C(=O)O)c(C)c1C`, for which the results for the fold change (FC) in the data set on HEK293 and in the data set with Hepatocyte were 1 to 1.2 and 2.2, respectively. For the same molecule, the metabolised at 0.5 h, 4 µM in data set [7] is 20%; in [8], 0%. Besides, the inhibition at 0.05 h, 10 µM against CYP3A4 and against CYP2D6 was 0% throughout. The inhibition at 10 min, 10 µM against CYP2C9 came to 0%.

Regarding `CCC(=O)c1oc(CCC(=O)O)c(C(=O)O)c1C`, the figures for the fold change (FC) in the data set on HEK293 and in the data set with Hepatocyte were 1 to 1.1 and 1.1, respectively. Besides, the inhibition at 0.05 h, 10 µM against CYP3A4 stood at 3%; against CYP2D6 it was 11%. In addition, the inhibition at 10 min, 10 µM at CYP2C9 came out at 10%.

With `CCCCCc1oc(CCC(=O)OC)c(C(=O)OC)c1C`, the fold change (FC) with HEK293 and with Hepatocyte was 1 to 1.2 throughout. For the same molecule, the values for the metabolised at 0.5 h, 4 µM in data set [7] and in data set [8] were 49% and 60%, respectively. Further, the inhibition at 0.05 h, 10 µM against CYP3A4 amounted to 59%; against CYP2D6, 28%. Further, the inhibition at 10 min, 10 µM at CYP2C9 is 27%. The Activity entry in data set [2] and in data set [6] was “Non-Toxic” in each case.

Turning to `CCCc1oc(CCC(=O)OC)c(C(=O)OC)c1CCC`, the fold change (FC) in the data set on HEK293 was in the range of 1 to 1.1; in the data set on Hepatocyte, 0.8 to 0.9.

For `CCC[C@H]1C[C@H](C(=O)OC)[C@@H](CCC(=O)OC)O1`, the fold change (FC) with HEK293 is 1 to 1.1; in the data set on Hepatocyte, 1.3.

For `CCC[C@H]1C[C@H](C(=O)O)[C@@H](CCC(=O)O)O1`, the results for the fold change (FC) in the data set on HEK293 and in the data set with Hepatocyte were 1 to 1.2 and 2, respectively.

For `CCc1oc(CCC(=O)O)c(C(=O)O)c1CC`, the figures for the “fold change (FC)” value in the data set on HEK293 and in the data set with Hepatocyte were 1 and 1.1, respectively. Besides, the metabolised at 0.5 h, 4 µM in data set [7] is 0%; in [8], 21%. The figures for the inhibition at 0.05 h, 10 µM at CYP3A4 and against CYP2D6 were 0% and 3%, respectively. The permeability result in data set [9] is “Impermeable”. Moreover, at CYP2C9, the inhibition at 10 min, 10 µM is 17%. Moreover, the Activity entry in [2] was “Non-Toxic”.

For the molecule `Cc1oc(CCC(=O)O)c(C(=O)O)c1C`, the figures for the fold change (FC) in the data set on HEK293 and in the data set with Hepatocyte were 0.8 to 1 and 2, respectively.

Broadly, the inhibition is the share of the control response that was lost under treatment. A lower inhibition goes with little suppression.
